From ChEMBL document CHEMBL1137088, “Distamycin analogues with enhanced lipophilicity: synthesis and antimicrobial activity” (2004)
≈ marks a conversion by molar mass, not a printed value. Calls of active or inactive are those of the source. No cut-off for these calls is given here.

Columns and labels:
Staphylococcus aureus [1] = experiment: Antibacterial activity against Staphylococcus aureus NCTC 6571 strain.; assay type: functional
Klebsiella aerogenes [2] = experiment: Antibacterial activity against Klebsiella aerogenes WRL CN 345 strain; na = not active; assay type: functional, organism-based
Enterococcus faecalis [3] = experiment: Antibacterial activity against Streptococcus faecalis NCTC 775 strain.; assay type: functional
Enterobacter cloacae = experiment: Antibacterial activity against Enterobacter cloacae NCTC 10005 strain.; assay type: functional, organism-based
Escherichia coli = experiment: Antibacterial activity against Escherichia coli NCTC 9001 strain.; assay type: functional, organism-based
[4] = system: Mycolicibacterium fortuitum; experiment: Antibacterial activity against Mycobacterium fortuitum NCTC 10394 strain.; assay type: functional
Candida albicans = experiment: Antifungal activity against Candida albicans NCPF 3179 strain.; assay type: functional; conditions: Candida albicans; read-out: MIC
Aspergillus niger [5] = experiment: Antifungal activity against Aspergillus niger IMI17454 strain; na = not active; assay type: functional
[6] = Antibacterial activity against Proteus vulgaris NCTC 4175 strain; na = not active; assay type: functional
Staphylococcus aureus [7] = experiment: Antibacterial activity against methicillin-resistant Staphylococcus aureus (MRSA) PHLS M1 strain.; assay type: functional
In short: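 Read-out is the minimum inhibitory concentration, reported in µM. Amoxycillin is tested alongside as the reference antibiotic.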

[8] = Antibacterial activity against Enterobacter cloacae NCTC 10005 strain; assay type: functional
Klebsiella aerogenes [9] = experiment: Antibacterial activity against Klebsiella aerogenes WRL CN 345 strain.; assay type: functional, WRL CN 375; conditions: Klebsiella aerogenes, WRL CN 375; read-out: MIC
Proteus vulgaris = experiment: Antibacterial activity against Proteus vulgaris NCTC 4175 strain.; assay type: functional
Aspergillus nidulans [10] = experiment: Antifungal activity against Aspergillus nidulans CABI 0160037 strain; na = not active; assay type: functional
Aspergillus niger [11] = experiment: Antifungal activity against Aspergillus niger IMI17454 strain.; assay type: functional; conditions: Aspergillus niger; read-out: MIC
Staphylococcus aureus [12] = experiment: Antibacterial activity against MRSA PHLS M1 strain; na = not active; assay type: functional, organism-based
Aspergillus nidulans [13] = experiment: Antifungal activity against Aspergillus nidulans CABI 0160037 strain; assay type: functional
[14] = Antifungal activity against Candida albicans NCPF 3179 strain; na = not active; assay type: functional
Staphylococcus aureus [15] = experiment: Antibacterial activity against Staphylococcus aureus NCTC 6571 strain; na = not active; assay type: functional, organism-based
Enterococcus faecalis [16] = experiment: Antibacterial activity against Streptococcus faecalis NCTC 775 strain; na = not active; assay type: functional, organism-based

| SMILES | MIC (Staphylococcus aureus [1]) [µM] | MIC (Klebsiella aerogenes [2]) | MIC (Enterococcus faecalis [3]) [µM] | MIC (Enterobacter cloacae) | MIC (Escherichia coli) | MIC [4] [µM] | MIC (Candida albicans) [µM] | MIC (Aspergillus niger [5]) | MIC [6] | MIC (Staphylococcus aureus [7]) | MIC [8] [µM] | MIC (Klebsiella aerogenes [9]) [µM] | MIC (Proteus vulgaris) [µM] | MIC (Aspergillus nidulans [10]) | MIC (Aspergillus niger [11]) [µM] | MIC (Staphylococcus aureus [12]) | MIC (Aspergillus nidulans [13]) [µM] | MIC [14] | MIC (Staphylococcus aureus [15]) | MIC (Enterococcus faecalis [16]) |
| --- | --- | --- | --- | --- | --- | --- | --- | --- | --- | --- | --- | --- | --- | --- | --- | --- | --- | --- | --- | --- |
| CN(C)CCCNC(=O)c1cc(NC(=O)c2cc(NC(=O)c3cc(NC=O)cn3C)cn2C2CCCC2)cn1C | 75 (≈ 41.3 µg/mL) | inactive | 75 (≈ 41.3 µg/mL) | inactive | inactive | 75.3 (≈ 41.5 µg/mL) | 75.3 (≈ 41.5 µg/mL) | inactive | inactive | 75.3 µM (not active) (≈ 41.5 µg/mL) |  |  |  |  |  |  |  |  |  |  |
| CC(C)CCn1cc(NC(=O)c2cc(NC=O)cn2C)cc1C(=O)Nc1cc(C(=O)NCCCN(C)C)n(C)c1 | 150 (≈ 82.9 µg/mL) |  | 57.5 (≈ 31.8 µg/mL) |  | inactive | 37.5 (≈ 20.7 µg/mL) | 150 (≈ 82.9 µg/mL) | 150 µM (≈ 82.9 µg/mL) |  | 150 µM (≈ 82.9 µg/mL) | 150 (≈ 82.9 µg/mL) | 37.5 (≈ 20.7 µg/mL) | 150 (≈ 82.9 µg/mL) | inactive |  |  |  |  |  |  |
| CC(C)n1cc(NC(=O)c2cc(NCc3ccccc3)cn2C)cc1C(=O)Nc1cc(C(=O)NCCCN(C)C)n(C)c1 | 147 (≈ 86.3 µg/mL) |  | 147 (≈ 86.3 µg/mL) | inactive | inactive | 73.5 (≈ 43.1 µg/mL) | 147 (≈ 86.3 µg/mL) |  | inactive |  |  | 147 (≈ 86.3 µg/mL) |  |  | 147 (≈ 86.3 µg/mL) | inactive | 73.5 (≈ 43.1 µg/mL) |  |  |  |
| CC(=O)Nc1cc(C(=O)Nc2cc(C(=O)Nc3cc(C(=O)NCCCN4CCOCC4)n(C)c3)n(CCC(C)C)c2)n(C)c1 |  | inactive |  | inactive | inactive | 140 (≈ 85.2 µg/mL) |  | inactive | inactive |  |  |  |  | inactive |  | inactive |  | inactive | inactive | inactive |
| CCn1cc(NC(=O)c2cc(NC(=O)c3cc(NC=O)cn3C)cn2C)nc1C(=O)NCCCN(C)C |  |  |  | inactive | inactive | 160 (≈ 81.9 µg/mL) |  | inactive |  |  |  | 40 (≈ 20.5 µg/mL) | 160 (≈ 81.9 µg/mL) |  |  | inactive | 160 (≈ 81.9 µg/mL) | inactive | inactive | inactive |
| CC(=O)Nc1cc(C(=O)Nc2cc(C(=O)Nc3cc(C(=O)NCCCN(C)C)n(C)c3)n(C)c2)n(C)c1 |  |  | 160 (≈ 81.7 µg/mL) |  | inactive | 160 (≈ 81.7 µg/mL) | 160 (≈ 81.7 µg/mL) |  |  | 40 µM (≈ 20.4 µg/mL) | 160 (≈ 81.7 µg/mL) | 80 (≈ 40.8 µg/mL) | 160 (≈ 81.7 µg/mL) |  | 160 (≈ 81.7 µg/mL) |  | 160 (≈ 81.7 µg/mL) |  | inactive |  |
| CN(C)CCCNC(=O)c1cc(NC(=O)c2cc(NC(=O)c3cc(NC(=O)/C=C/c4ccccc4)cn3C)cn2C)cn1C | 8.8 (≈ 5.27 µg/mL) |  | 8.8 (≈ 5.27 µg/mL) |  | inactive | 140 (≈ 83.8 µg/mL) | 35.1 (≈ 21 µg/mL) |  |  | 140 µM (≈ 83.8 µg/mL) | 70.2 (≈ 42 µg/mL) | 70.2 (≈ 42 µg/mL) | 70 (≈ 41.9 µg/mL) |  | 140 (≈ 83.8 µg/mL) |  | 70.2 (≈ 42 µg/mL) |  |  |  |
| CC(C)CCn1cc(NC(=O)c2cc(NC(=O)c3cc([N+](=O)[O-])cn3C)cn2C)cc1C(=O)Nc1cc(C(=O)NCCCN(C)C)n(C)c1 | 31.6 (≈ 21.4 µg/mL) |  | 15.8 (≈ 10.7 µg/mL) | inactive | inactive | 15.8 (≈ 10.7 µg/mL) | 15.8 (≈ 10.7 µg/mL) |  |  | 126 µM (≈ 85.3 µg/mL) |  | 15.8 (≈ 10.7 µg/mL) | 126 (≈ 85.3 µg/mL) |  | 15.8 (≈ 10.7 µg/mL) |  | 25.8 (≈ 17.5 µg/mL) |  |  |  |
| CC(=O)Nc1cc(C(=O)Nc2cc(C(=O)Nc3cc(C(=O)NCCCN4CCCC4)n(C)c3)n(C)c2)n(C)c1 |  |  | 153 (≈ 82.1 µg/mL) |  | inactive | 76.9 (≈ 41.3 µg/mL) |  |  | inactive |  | 153 (≈ 82.1 µg/mL) | 153 (≈ 82.1 µg/mL) |  |  | 153 (≈ 82.1 µg/mL) | inactive | 153 (≈ 82.1 µg/mL) | inactive | inactive |  |
| CCC(C)n1ncn(-c2ccc(N3CCN(c4ccc(OC[C@H]5CO[C@](Cn6cncn6)(c6ccc(Cl)cc6Cl)O5)cc4)CC3)cc2)c1=O (stereo not given in full) [ITRACONAZOLE] |  |  |  |  |  |  |  |  |  |  |  |  |  |  | 17.7 (≈ 12.5 µg/mL) |  | 35.4 (≈ 25 µg/mL) | 35.4 µM (≈ 25 µg/mL) |  |  |
| OC(Cn1cncn1)(Cn1cncn1)c1ccc(F)cc1F [FLUCONAZOLE] |  |  |  |  |  |  |  |  |  |  |  |  |  |  | > 300 |  | 90.8 (≈ 27.8 µg/mL) | 81.6 µM (≈ 25 µg/mL) |  |  |
| CC(C)n1cc(NC(=O)c2cc(NC(=O)c3cc(NC=O)cn3C(C)C)cn2C(C)C)cc1C(=O)NCCCN(C)C | 144 (≈ 83.6 µg/mL) |  | 72 (≈ 41.8 µg/mL) |  | inactive | 72 (≈ 41.8 µg/mL) | 144 (≈ 83.6 µg/mL) |  |  | 144 µM (≈ 83.6 µg/mL) | 36 (≈ 20.9 µg/mL) | 36 (≈ 20.9 µg/mL) | 144 (≈ 83.6 µg/mL) |  | 72 (≈ 41.8 µg/mL) |  | 72 (≈ 41.8 µg/mL) |  |  |  |
